According to ChEMBL document CHEMBL3098013, “Novel pyrazole integrated 1,3,4-oxadiazoles: synthesis, characterization and antimicrobial evaluation” (2014):
In brackets after ≈: the same amount, converted by molar mass.

Key:
Assay type in all cases: functional
Fusarium verticillioides [1] = experiment: Antimicrobial activity against Fusarium moniliforme MTCC 156 after 48 hrs by microdilution method; details: MTCC 156, 48 h
Summary of the method: (§1)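 The minimal inhibitory concentration was determined by dilution, alongside minimal bactericidal concentration for bacterial strains and minimal fungicidal concentration for fungal strains. Tests were run in six replicates, and the value is the mean of at least three determinations.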

Fusarium oxysporum [2] = experiment: Antimicrobial activity against Fusarium oxysporum MTCC 284 after 48 hrs by microdilution method; details: MTCC 284, 48 h; summary of the method: as §1
Aspergillus niger [3] = experiment: Antimicrobial activity against Aspergillus niger MTCC 281 after 48 hrs by microdilution method; details: MTCC 281, 48 h; summary of the method: as §1
Aspergillus flavus [4] = experiment: Antimicrobial activity against Aspergillus flavus MTCC 873 after 48 hrs by microdilution method; details: MTCC 873, 48 h; summary of the method: as §1
Klebsiella pneumoniae [5] = experiment: Antimicrobial activity against Klebsiella pneumoniae MTCC 3384 after 24 hrs by microdilution method; details: MTCC 3384, 24 h; summary of the method: as §1
Escherichia coli [6] = experiment: Antimicrobial activity against Escherichia coli MTCC 724 after 24 hrs by microdilution method; details: MTCC 724, 24 h; summary of the method: as §1
Staphylococcus aureus [7] = experiment: Antimicrobial activity against Staphylococcus aureus MTCC 96 after 24 hrs by microdilution method; details: MTCC 96, 24 h; summary of the method: as §1
Bacillus cereus [8] = experiment: Antimicrobial activity against Bacillus cereus MTCC 8372 after 24 hrs by microdilution method; details: MTCC 8372, 24 h; summary of the method: as §1
Fusarium verticillioides [9] = experiment: Antimicrobial activity against Fusarium moniliforme MTCC 156 at 100 ug/ml after 48 hrs by disc diffusion method; details: MTCC 156, 48 h, read-out: DIZ
Summary of the method: (§2)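 Agar diffusion read-out is the diameter of the inhibition zone in mm. Each test was run in six replicates and reported as mean ± standard deviation, taken from at least three determinations.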

Fusarium verticillioides [10] = experiment: Antimicrobial activity against Fusarium moniliforme MTCC 156 at 50 ug/ml after 48 hrs by disc diffusion method; details: MTCC 156, 48 h, read-out: DIZ; summary of the method: as §2
Fusarium oxysporum [11] = experiment: Antimicrobial activity against Fusarium oxysporum MTCC 284 at 100 ug/ml after 48 hrs by disc diffusion method; details: MTCC 284, 48 h, read-out: DIZ; summary of the method: as §2
Fusarium oxysporum [12] = experiment: Antimicrobial activity against Fusarium oxysporum MTCC 284 at 50 ug/ml after 48 hrs by disc diffusion method; details: MTCC 284, 48 h, read-out: DIZ; summary of the method: as §2
Aspergillus niger [13] = experiment: Antimicrobial activity against Aspergillus niger MTCC 281 at 100 ug/ml after 48 hrs by disc diffusion method; details: MTCC 281, 48 h, read-out: DIZ; summary of the method: as §2
Aspergillus niger [14] = experiment: Antimicrobial activity against Aspergillus niger MTCC 281 at 50 ug/ml after 48 hrs by disc diffusion method; details: MTCC 281, 48 h, read-out: DIZ; summary of the method: as §2
Aspergillus flavus [15] = experiment: Antimicrobial activity against Aspergillus flavus MTCC 873 at 100 ug/ml after 48 hrs by disc diffusion method; details: MTCC 873, 48 h, read-out: DIZ; summary of the method: as §2
Aspergillus flavus [16] = experiment: Antimicrobial activity against Aspergillus flavus MTCC 873 at 50 ug/ml after 48 hrs by disc diffusion method; details: MTCC 873, 48 h, read-out: DIZ; summary of the method: as §2
Klebsiella pneumoniae [17] = experiment: Antimicrobial activity against Klebsiella pneumoniae MTCC 3384 at 100 ug/ml after 24 hrs by disc diffusion method; details: MTCC 3384, 24 h, read-out: DIZ; summary of the method: as §2
Escherichia coli [18] = experiment: Antimicrobial activity against Escherichia coli MTCC 724 at 100 ug/ml after 24 hrs by disc diffusion method; details: MTCC 724, 24 h, read-out: DIZ; summary of the method: as §2
Klebsiella pneumoniae [19] = experiment: Antimicrobial activity against Klebsiella pneumoniae MTCC 3384 at 50 ug/ml after 24 hrs by disc diffusion method; details: MTCC 3384, 24 h, read-out: DIZ; summary of the method: as §2
Escherichia coli [20] = experiment: Antimicrobial activity against Escherichia coli MTCC 724 at 50 ug/ml after 24 hrs by disc diffusion method; details: MTCC 724, 24 h, read-out: DIZ; summary of the method: as §2
Staphylococcus aureus [21] = experiment: Antimicrobial activity against Staphylococcus aureus MTCC 96 at 100 ug/ml after 24 hrs by disc diffusion method; details: MTCC 96, 24 h, read-out: DIZ; summary of the method: as §2
Staphylococcus aureus [22] = experiment: Antimicrobial activity against Staphylococcus aureus MTCC 96 at 50 ug/ml after 24 hrs by disc diffusion method; details: MTCC 96, 24 h, read-out: DIZ; summary of the method: as §2
Bacillus cereus [23] = experiment: Antimicrobial activity against Bacillus cereus MTCC 8372 at 100 ug/ml after 24 hrs by disc diffusion method; details: MTCC 8372, 24 h, read-out: DIZ; summary of the method: as §2
Bacillus cereus [24] = experiment: Antimicrobial activity against Bacillus cereus MTCC 8372 at 50 ug/ml after 24 hrs by disc diffusion method; details: MTCC 8372, 24 h, read-out: DIZ; summary of the method: as §2

SMILES | MFC (Fusarium verticillioides [1]) | MIC (Fusarium verticillioides [1]) | MFC (Fusarium oxysporum [2]) | MIC (Fusarium oxysporum [2]) | MFC (Aspergillus niger [3]) | MIC (Aspergillus niger [3]) | MFC (Aspergillus flavus [4]) | MIC (Aspergillus flavus [4]) | MBC (Klebsiella pneumoniae [5]) | MIC (Klebsiella pneumoniae [5]) | MBC (Escherichia coli [6]) | MIC (Escherichia coli [6]) | MBC (Staphylococcus aureus [7]) | MIC (Staphylococcus aureus [7]) | MBC (Bacillus cereus [8]) | MIC (Bacillus cereus [8]) | zone of inhibition at 100 µg/mL (Fusarium verticillioides [9]) | zone of inhibition at 50 µg/mL (Fusarium verticillioides [10]) | zone of inhibition at 100 µg/mL (Fusarium oxysporum [11]) | zone of inhibition at 50 µg/mL (Fusarium oxysporum [12]) | further results
COc1cc(-c2nn(-c3ccccc3)c(C)c2-c2nnc(-c3ccccc3)o2)cc(OC)c1OC | 300 µg/mL (≈ 640 µM) | 55 µg/mL (≈ 117 µM) | 290 µg/mL (≈ 619 µM) | 40 µg/mL (≈ 85.4 µM) | 220 µg/mL (≈ 470 µM) | 30 µg/mL (≈ 64 µM) | 275 µg/mL (≈ 587 µM) | 45 µg/mL (≈ 96 µM) | 175 µg/mL (≈ 374 µM) | 25 µg/mL (≈ 53.4 µM) | 170 µg/mL (≈ 363 µM) | 25 µg/mL (≈ 53.4 µM) | 155 µg/mL (≈ 331 µM) | 20 µg/mL (≈ 42.7 µM) | 160 µg/mL (≈ 342 µM) | 20 µg/mL (≈ 42.7 µM) | 10 mm | 5 mm | 10 mm | 8 mm | zone of inhibition at 100 µg/mL (Aspergillus niger [13]): 20 mm; zone of inhibition at 50 µg/mL (Aspergillus niger [14]): 10 mm; zone of inhibition at 100 µg/mL (Aspergillus flavus [15]): 12 mm; zone of inhibition at 50 µg/mL (Aspergillus flavus [16]): 6 mm; zone of inhibition at 100 µg/mL (Klebsiella pneumoniae [17]): 10 mm; zone of inhibition at 100 µg/mL (Escherichia coli [18]): 17 mm; zone of inhibition at 50 µg/mL (Klebsiella pneumoniae [19]): 6 mm; zone of inhibition at 50 µg/mL (Escherichia coli [20]): 12 mm; zone of inhibition at 100 µg/mL (Staphylococcus aureus [21]): 26 mm; zone of inhibition at 50 µg/mL (Staphylococcus aureus [22]): 10 mm; zone of inhibition at 100 µg/mL (Bacillus cereus [23]): 22 mm; zone of inhibition at 50 µg/mL (Bacillus cereus [24]): 11 mm
Cc1c(C(=O)NNC(=O)c2ccccc2)c(-c2ccccc2)nn1-c1ccccc1 | 260 µg/mL (≈ 656 µM) | 50 µg/mL (≈ 126 µM) | 260 µg/mL (≈ 656 µM) | 40 µg/mL (≈ 101 µM) | 215 µg/mL (≈ 542 µM) | 30 µg/mL (≈ 75.7 µM) | 275 µg/mL (≈ 694 µM) | 50 µg/mL (≈ 126 µM) | 200 µg/mL (≈ 504 µM) | 25 µg/mL (≈ 63.1 µM) | 190 µg/mL (≈ 479 µM) | 25 µg/mL (≈ 63.1 µM) | 200 µg/mL (≈ 504 µM) | 25 µg/mL (≈ 63.1 µM) | 180 µg/mL (≈ 454 µM) | 25 µg/mL (≈ 63.1 µM) | 9 mm | 6 mm | 10 mm | 8 mm | zone of inhibition at 100 µg/mL (Aspergillus niger [13]): 14 mm; zone of inhibition at 50 µg/mL (Aspergillus niger [14]): 8 mm; zone of inhibition at 100 µg/mL (Aspergillus flavus [15]): 12 mm; zone of inhibition at 50 µg/mL (Aspergillus flavus [16]): 10 mm; zone of inhibition at 100 µg/mL (Klebsiella pneumoniae [17]): 14 mm; zone of inhibition at 100 µg/mL (Escherichia coli [18]): 18 mm; zone of inhibition at 50 µg/mL (Klebsiella pneumoniae [19]): 8 mm; zone of inhibition at 50 µg/mL (Escherichia coli [20]): 13 mm; zone of inhibition at 100 µg/mL (Staphylococcus aureus [21]): 18 mm; zone of inhibition at 50 µg/mL (Staphylococcus aureus [22]): 6 mm; zone of inhibition at 100 µg/mL (Bacillus cereus [23]): 16 mm; zone of inhibition at 50 µg/mL (Bacillus cereus [24]): 8 mm
COc1cc(-c2nnc(-c3c(-c4ccccc4)nn(-c4ccccc4)c3C)o2)cc(OC)c1OC | 300 µg/mL (≈ 640 µM) | 55 µg/mL (≈ 117 µM) | 275 µg/mL (≈ 587 µM) | 40 µg/mL (≈ 85.4 µM) | 275 µg/mL (≈ 587 µM) | 40 µg/mL (≈ 85.4 µM) | 275 µg/mL (≈ 587 µM) | 45 µg/mL (≈ 96 µM) | 160 µg/mL (≈ 342 µM) | 20 µg/mL (≈ 42.7 µM) | 150 µg/mL (≈ 320 µM) | 20 µg/mL (≈ 42.7 µM) | 250 µg/mL (≈ 534 µM) | 40 µg/mL (≈ 85.4 µM) | 230 µg/mL (≈ 491 µM) | 35 µg/mL (≈ 74.7 µM) | 10 mm | 7 mm | 10 mm | 8 mm | zone of inhibition at 100 µg/mL (Aspergillus niger [13]): 12 mm; zone of inhibition at 50 µg/mL (Aspergillus niger [14]): 5 mm; zone of inhibition at 100 µg/mL (Aspergillus flavus [15]): 13 mm; zone of inhibition at 50 µg/mL (Aspergillus flavus [16]): 4 mm; zone of inhibition at 100 µg/mL (Klebsiella pneumoniae [17]): 20 mm; zone of inhibition at 100 µg/mL (Escherichia coli [18]): 32 mm; zone of inhibition at 50 µg/mL (Klebsiella pneumoniae [19]): 10 mm; zone of inhibition at 50 µg/mL (Escherichia coli [20]): 20 mm; zone of inhibition at 100 µg/mL (Staphylococcus aureus [21]): 12 mm; zone of inhibition at 50 µg/mL (Staphylococcus aureus [22]): 5 mm; zone of inhibition at 100 µg/mL (Bacillus cereus [23]): 13 mm; zone of inhibition at 50 µg/mL (Bacillus cereus [24]): 4 mm
